From ChEMBL document CHEMBL4145478, “Synthesis and biological evaluation of bifendate derivatives bearing 6,7-dihydro-dibenzo[c,e]azepine scaffold as potential P-glycoprotein and tumor metastasis inhibitors” (Eur J Med Chem, 2018) come the findings set out here.

Structures can show the parent of a compound that is named as a salt. Active and inactive are the calls of the source. The calls are words filed in the database; no cut-off is given here.

For data set [1], the system named is K562. The experiment in a line: Cytotoxicity against human K562 cells assessed as reduction in cell viability after 72 hrs by MTS assay. In kind it is cell-based. Particulars: K562, 72 h. Summed up: (§1)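 Cells (1×10^4/well) in RPMI-1640 grown 24 h, then exposed to a range of concentrations for 72 h at 37 °C, 5% CO₂. MTS added for a further 3 h at 37 °C; absorbance read at 490 nm. IC50 from dose-response curves; means of triplicate experiments.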
A general note: Tetrazolium assays rely on reduction of a dye to a coloured formazan, in cell work by metabolically active cells.

Data set [2] has as its system K562/A02. The experiment in a line: Cytotoxicity against human K562/A02 cells assessed as reduction in cell viability after 72 hrs by MTS assay. In kind it is cell-based. Particulars: K562/A02, 72 h. Summed up: as §1
Data set [3] in a line: Selectivity ratio of IC50 for human K562/A02 cells to IC50 for human K562 cells. In kind it is ADME. The following applies: K562/A02 cells and K562 cells, read-out: Ratio IC50.
In data set [4] the test system is K562/A02. The experiment in a line: Inhibition of P-gp mediated efflux in human K562/A02 cells assessed as increase in intracellular Rh123 accumulation after 1 hr by flow cytometric analysis. In kind it is cell-based. Summed up:
(§2)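 1×10^6 K562 or K562/A02 cells preincubated 1 h at 37 °C with compound (10 μM single dose; dose-response at 10, 3.3 and 0.3 μM), verapamil or 0.1% DMSO vehicle, then 0.5 μM Rh123 for 30 min. Stopped and washed three times with ice-cold PBS; flow cytometry. Fold change = fluorescence over vehicle; mean ± S.D., three independent experiments.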
For orientation: A flow cytometer gives signals particle by particle.

The subject of data set [5] is K562. The data set can be described thus: Effect on intracellular Rh123 accumulation in human K562 cells at 0.3 to 10 uM after 1 hr by flow cytometric analysis. In kind it is functional, cell-based. In short, it runs like this:
as §2

Data set [6] concerns MDA-MB-231. The experiment in a line: Antimigratory activity against human MDA-MB-231 cells assessed as reduction in cell invasion at 5 to 45 uM after 24 hrs by crystal violet staining-based matrigel assay. In kind it is functional. In short, it runs like this: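 MDA-MB-231 cells pretreated 24 h with 5, 15 or 45 μM, seeded in serum-free medium into transwell chambers precoated with matrigel (40 μg/100 μL/chamber, 37°C, 1 h); lower compartment medium with 10% FBS. Incubation 24 h, then invaded cells stained with crystal violet and counted in three random fields; expressed as % of control.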

Data set [7] addresses 72 kDa type IV collagenase (Homo sapiens) (UniProt P08253). The data set can be described thus: Inhibition of MMP2 activity in human MDA-MB-231 cells after 24 hrs by gelatin zymography assay. In kind it is cell-based.
The test system of data set [8] is MDA-MB-231. The experiment in a line: Inhibition of MMP9 expression in human MDA-MB-231 cells after 24 hrs by Western blot analysis. In kind it is functional, cell-based. In short, it runs like this:
(§3)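 MDA-MB-231 cells exposed to 5, 15 or 45 μM for 24 h, then lysed; immunoblotted with antibodies against MMP-2 and MMP-9; detection with BCIP/NBT alkaline phosphatase substrate for 15 min.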
(Immunoblotting shows a protein as a band on a membrane.)

For data set [9], the target named is 72 kDa type IV collagenase (Homo sapiens) (UniProt P08253). The experiment in a line: Residual MMP2 activity in human MDA-MB-231 cells at 5 uM after 24 hrs by gelatin zymography assay relative to control.
Chain of 72 kDa type IV collagenase (Homo sapiens) (P08253 110-660 limits assumed): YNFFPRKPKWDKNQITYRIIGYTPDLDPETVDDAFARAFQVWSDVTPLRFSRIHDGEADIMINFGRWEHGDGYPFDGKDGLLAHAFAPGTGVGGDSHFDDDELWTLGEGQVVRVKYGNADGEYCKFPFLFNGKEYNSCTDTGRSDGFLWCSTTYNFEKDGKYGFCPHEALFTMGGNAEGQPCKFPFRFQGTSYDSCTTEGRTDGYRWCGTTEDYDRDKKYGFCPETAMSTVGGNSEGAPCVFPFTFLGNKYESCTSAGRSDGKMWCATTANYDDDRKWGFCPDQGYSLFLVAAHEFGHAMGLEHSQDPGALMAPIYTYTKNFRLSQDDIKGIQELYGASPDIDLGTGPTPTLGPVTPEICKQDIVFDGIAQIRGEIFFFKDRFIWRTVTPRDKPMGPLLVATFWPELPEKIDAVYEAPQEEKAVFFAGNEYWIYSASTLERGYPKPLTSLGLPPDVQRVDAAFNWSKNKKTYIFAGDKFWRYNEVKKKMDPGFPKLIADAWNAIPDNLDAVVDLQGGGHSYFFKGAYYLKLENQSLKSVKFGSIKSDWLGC
The subject of data set [10] is K562/A02. The data set can be described thus: Effect on P-gp protein expression in human K562/A02 cells at 2 uM after 48 hrs by Western blot analysis. In kind it is functional, cell-based.
Data set [11] relates to MMP-9 (92 kDa type IV collagenase, Homo sapiens). The data set can be described thus: Inhibition of MMP9 activity in human MDA-MB-231 cells at 5 uM after 24 hrs by gelatin zymography assay relative to control; values are per cent of control.
The subject of data set [12] is K562/A02. The data set can be described thus: Effect on P-gp mRNA expression in human K562/A02 cells at 2 uM after 48 hrs by RT-PCR analysis. In kind it is functional, cell-based.
The subject of data set [13] is MDA-MB-231. The experiment in a line: Inhibition of MMP2 expression in human MDA-MB-231 cells after 24 hrs by Western blot analysis. In kind it is functional, cell-based. Summed up:
as §3

Data set [14] relates to K562/A02. The experiment in a line: Inhibition of P-gp-mediated drug resistance in human K562/A02 cells assessed as reduction in adriamycin IC50 at 2 uM after 72 hrs by MTS assay relative to adriamycin alone. In kind it is cell-based. Summed up: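 K562/A02 cells exposed to adriamycin with or without 2.0 μM modulator; verapamil 2.0 μM as reference. Viability by MTS after 72 h at 37 °C (absorbance 490 nm), adriamycin IC50 from dose-response curves. Reversal fold = adriamycin IC50 alone / adriamycin IC50 with modulator.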

Data set [15] concerns MDA-MB-231. The data set can be described thus: Antimigratory activity against human MDA-MB-231 cells assessed as delay in cell migration at 5 to 45 uM after 4 hrs by crystal violet staining-based chamber migration assay relative to control. In kind it is functional. Summed up:
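MDA-MB-231 cells pretreated 24 h with 5, 15 or 45 μM, suspended in serum-free medium and placed in upper transwell compartment; lower compartment medium with 10% FBS. After 4 h non-migrated cells swabbed off; migrated cells fixed in methanol, stained with 0.5% crystal violet, counted manually in three random fields. Migrated cells expressed as % of control.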

For data set [16], the target named is Matrix metalloproteinase-9 (Homo sapiens) (UniProt P14780). The data set can be described thus: Inhibition of MMP9 activity in human MDA-MB-231 cells after 24 hrs by gelatin zymography assay.
Chain of Matrix metalloproteinase-9 (Homo sapiens) (P14780 whole entry): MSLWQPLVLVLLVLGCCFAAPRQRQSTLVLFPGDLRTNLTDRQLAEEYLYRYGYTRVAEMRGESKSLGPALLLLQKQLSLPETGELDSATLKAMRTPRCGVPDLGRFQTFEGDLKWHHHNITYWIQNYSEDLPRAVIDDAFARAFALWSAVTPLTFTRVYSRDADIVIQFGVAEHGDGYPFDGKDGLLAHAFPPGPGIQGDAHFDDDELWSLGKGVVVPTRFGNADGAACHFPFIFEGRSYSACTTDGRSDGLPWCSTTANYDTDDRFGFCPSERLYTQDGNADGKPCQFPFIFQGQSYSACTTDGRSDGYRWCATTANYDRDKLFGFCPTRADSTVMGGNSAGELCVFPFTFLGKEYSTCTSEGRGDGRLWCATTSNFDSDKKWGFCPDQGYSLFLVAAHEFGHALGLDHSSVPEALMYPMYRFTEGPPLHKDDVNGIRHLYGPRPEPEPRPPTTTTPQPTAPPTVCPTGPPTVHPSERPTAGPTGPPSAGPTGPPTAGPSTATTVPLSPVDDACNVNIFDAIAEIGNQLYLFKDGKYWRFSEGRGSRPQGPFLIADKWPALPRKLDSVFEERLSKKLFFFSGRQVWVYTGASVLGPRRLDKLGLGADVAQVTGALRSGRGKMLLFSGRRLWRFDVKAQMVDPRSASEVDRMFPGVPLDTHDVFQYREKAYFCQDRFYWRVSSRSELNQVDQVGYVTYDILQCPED
Data set [17] deals with MDA-MB-231. The experiment in a line: Antiproliferative activity against human MDA-MB-231 cells after 72 hrs by MTT assay. In kind it is cell-based. Particulars: MDA-MB-231, 72 h.
Data set [18] relates to MDA-MB-231. The data set can be described thus: Antimigratory activity against human MDA-MB-231 cells assessed as reduction in wound healing after 24 hrs by inverted microscopic analysis. In kind it is functional, cell-based. Summed up:
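Confluent MDA-MB-231 monolayer scratched with 200 μL pipette tip, washed twice with PBS, then exposed to 5, 15 or 45 μM in DMEM with 10% FBS. Wound photographed by inverted microscope at 0 and 24 h. Relative migration = migration distance of treated cells divided by that of control.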

As usually defined, the IC50 is the point on the concentration scale where inhibition reaches its midpoint. On to `COc1cc2c(c3c1OCO3)-c1c(cc(OC)c3c1OCO3)CN(CCCCCCNC(=O)c1ccc(Cl)c(Cl)c1)C2`, for which the half-inhibitory concentration (IC50) in the data set with K562 [1] is 5.07 µM; in the data set with K562/A02 [2], 11.5 µM.

Take `COc1cccc2c1C(=O)c1c(O)c3c(c(O)c1C2=O)C[C@@](O)(C(=O)CO)C[C@@H]3O[C@H]1C[C@H](N)[C@H](O)[C@H](C)O1` [DOXORUBICIN HYDROCHLORIDE]: the IC50 in the data set with K562 [1] came to 0.39 µM; with K562/A02 [2] it was 25 µM. Also, the selectivity ratio in data set [3] came out at 64.

Consider `COc1ccc(C(=O)NCCN2Cc3cc(OC)c4c(c3-c3c(cc(OC)c5c3OCO5)C2)OCO4)cc1OC`, for which the 50% inhibitory concentration (IC50) in the data set on K562 [1] was found to be 30.5 µM; in the data set on K562/A02 [2], 65.8 µM. Besides, the inhibition result in the data set on K562/A02 [4] is “Dose-dependent effect”. Further, the inhibition entry with K562 [5] was “inactive”.

Regarding `COc1cc(C(=O)NCCCCCCN2Cc3cc(OC)c4c(c3-c3c(cc(OC)c5c3OCO5)C2)OCO4)cc(OC)c1OC`, the IC50 in the data set with K562 [1] was found to be 11.8 µM; in the data set on K562/A02 [2], 31.8 µM.

Consider `COc1cc2c(c3c1OCO3)-c1c(cc(OC)c3c1OCO3)CN(CCCCCCNC(=O)c1cccs1)C2`, for which the concentration for half-maximal inhibition (IC50) is 12.5 µM with K562 [1] and 29 µM with K562/A02 [2].

Broadly, the residual activity is what remains of the control signal, in per cent. A low value points to little activity left. Turning to `COc1ccc(NC(=O)CCN2Cc3cc(OC)c4c(c3-c3c(cc(OC)c5c3OCO5)C2)OCO4)cc1OC`, the figures for the IC50 with K562 [1], in the data set on K562/A02 [2] and in the data set on MDA-MB-231 [17] were 34.8 µM, 69.9 µM and 80.5 µM, respectively. The outcome in the data set with MDA-MB-231 [6] and with MDA-MB-231 [18] was Active. Moreover, the inhibition result (in data set [7]; with MDA-MB-231 [8]; in the data set with K562/A02 [4]; in the data set with MDA-MB-231 [13]; in data set [16]) was “Dose-dependent effect” throughout. The residual activity in data set [9] was found to be 52.8%; in data set [11], 52.6%. For the same molecule, the result with K562/A02 [10] and with K562/A02 [12] was inactive. The fold change (FC) in the data set on K562/A02 [14] was determined as 5.76. Also, in the data set on K562 [5], the inhibition result is “inactive”. The Activity in the data set with MDA-MB-231 [15] is 54.8%.

In the case of `COc1cc2c(c3c1OCO3)-c1c(cc(OC)c3c1OCO3)CN(CCNC(=O)c1ccc(C)cc1)C2`, the half-inhibitory concentration (IC50) with K562 [1] was determined as 14.4 µM; in the data set on K562/A02 [2] it was 28.2 µM.

For `COc1cc2c(c3c1OCO3)-c1c(cc(OC)c3c1OCO3)CN(CCCCCCNC(=O)c1ccc(C)cc1)C2`, the IC50 with K562 [1] was determined as 8.18 µM; in the data set on K562/A02 [2] it was 23.3 µM.

Turning to `COc1cc2c(c3c1OCO3)-c1c(cc(OC)c3c1OCO3)CN(CCCCCCNC(=O)c1ccc(Cl)cc1)C2`, the values for the IC50 with K562 [1] and in the data set on K562/A02 [2] were 5.85 µM and 18.4 µM, respectively.

Turning to `COc1ccccc1C(=O)NCCCCCCN1Cc2cc(OC)c3c(c2-c2c(cc(OC)c4c2OCO4)C1)OCO3`, the IC50 came to 11 µM in the data set on K562 [1] and 26.2 µM in the data set on K562/A02 [2].

As for `COc1ccccc1C(=O)NCCN1Cc2cc(OC)c3c(c2-c2c(cc(OC)c4c2OCO4)C1)OCO3`, the 50% inhibitory concentration (IC50) was determined as 15 µM in the data set on K562 [1] and 63.9 µM in the data set with K562/A02 [2].

On to `COc1ccc(NC(=O)CCN2Cc3cc(OC)c4c(c3-c3c(cc(OC)c5c3OCO5)C2)OCO4)cc1`, for which the half-inhibitory concentration (IC50) in the data set with K562 [1] was found to be 29.8 µM; in the data set on K562/A02 [2] it was 43.2 µM.

Take `COc1cc(C(=O)NCCN2Cc3cc(OC)c4c(c3-c3c(cc(OC)c5c3OCO5)C2)OCO4)cc(OC)c1OC`: the concentration for half-maximal inhibition (IC50) with K562 [1] was 16.9 µM; in the data set with K562/A02 [2], 47.2 µM; with MDA-MB-231 [17], 85.8 µM. The outcome with MDA-MB-231 [6] and with MDA-MB-231 [18] was Active. The inhibition entry (in data set [7]; with MDA-MB-231 [8]; in the data set on K562/A02 [4]; in the data set with MDA-MB-231 [13]; in data set [16]) was “Dose-dependent effect” in each case. The figures for the residual activity in [9] and in data set [11] were 59.1% and 58.2%, respectively. The outcome in the data set on K562/A02 [10] and in the data set on K562/A02 [12] was inactive. In the data set on K562/A02 [14], the fold change (FC) worked out at 3.82. Further, in the data set on K562 [5], the inhibition entry is “inactive”. For the same molecule, in the data set with MDA-MB-231 [15], the Activity is 65.7%.

As to `COc1ccc(C(=O)NCCCCCCN2Cc3cc(OC)c4c(c3-c3c(cc(OC)c5c3OCO5)C2)OCO4)cc1OC`, the 50% inhibitory concentration (IC50) stood at 14.1 µM in the data set with K562 [1] and 28.3 µM in the data set with K562/A02 [2].

Turning to `COc1ccccc1NC(=O)CCN1Cc2cc(OC)c3c(c2-c2c(cc(OC)c4c2OCO4)C1)OCO3`, the IC50 stood at 23.1 µM in the data set on K562 [1] and 72.9 µM with K562/A02 [2].

In the case of `COc1cc2c(c3c1OCO3)-c1c(cc(OC)c3c1OCO3)CN(CCc1ccc3c(c1)OCO3)C2`, the IC50 was 51.4 µM with K562 [1] and greater than 100 µM in the data set with K562/A02 [2]. Further, the fold change (FC) in the data set on K562/A02 [14] amounted to 3.99.

With `COc1cc2c(c3c1OCO3)-c1c(cc(OC)c3c1OCO3)CN(CCCCCCNC(=O)c1ccc(Cl)cc1Cl)C2`, the half-maximal inhibitory concentration (IC50) in the data set with K562 [1] was 13.7 µM; in the data set with K562/A02 [2], 34.5 µM.
